As a reminder, the Ki is a measure of affinity in units of concentration, obtained from inhibition or displacement. A high value points to weaker binding.

Ratio Ki and Ki data for 14 compounds are collected here from ChEMBL document CHEMBL3596191, “Inhibition studies of bacterial, fungal and protozoan β-class carbonic anhydrases with Schiff bases incorporating sulfonamide moieties” (Bioorg Med Chem, 2015).

In assay [1] the test system is Brucella suis. Nature of the assay: Potency index, ratio of benzolamide Ki to compound Ki for Brucella suis beta-carbonic anhydrase 2.
Assay [2] can be described thus: Inhibition of Leishmania donovani chagasi beta-carbonic anhydrase incubated for 15 mins prior to testing by stopped-flow CO2 hydration assay. In outline:
(§1)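 CO2 was 1.7–17 mM. Initial rates were taken from at least six traces of the first 5–10% of reaction over 10–100 s, with uncatalysed rates subtracted. Inhibitor dilutions were in water down to 0.01 nM, preincubated with enzyme 15 min at room temperature.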

Assay [3] can be described thus: Selectivity ratio of Ki for human alpha-carbonic anhydrase 1 to Ki for Brucella suis beta-carbonic anhydrase 1.
The nature of assay [4]: Inhibition of Brucella suis beta-carbonic anhydrase 1 incubated for 15 mins prior to testing by stopped-flow CO2 hydration assay. In outline: (§2)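 Stopped-flow CO2 hydration; 0.2 mM phenol red read at 557 nm in 10 mM Hepes pH 7.4, 10 mM Tris-HCl, 0.1 M NaSO4; CO2 1.7–17 mM. Inhibitor (10 mM water stock, diluted down to 0.01 nM) preincubated with enzyme 15 min at room temperature. Initial rates from at least six traces of the first 5–10% of reaction, over 10–100 s, with uncatalysed rates subtracted.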

A short description of assay [5]: Inhibition of Cryptococcus neoformans beta-carbonic anhydrase incubated for 15 mins prior to testing by stopped-flow CO2 hydration assay. In outline: as §1
Assay [6] is described as follows: Selectivity ratio of Ki for human alpha-carbonic anhydrase 2 to Ki for Brucella suis beta-carbonic anhydrase 2.
Assay [7] is described as follows: Inhibition of Brucella suis beta-carbonic anhydrase 2 incubated for 15 mins prior to testing by stopped-flow CO2 hydration assay. The method, boiled down: as §2
A short description of assay [8]: Selectivity ratio of Ki for human alpha-carbonic anhydrase 2 to Ki for Brucella suis beta-carbonic anhydrase 1.
The subject of assay [9] is Brucella suis. Nature of the assay: Potency index, ratio of acetazolamide Ki to compound Ki for Brucella suis beta-carbonic anhydrase 2.
Assay [10] concerns Brucella suis. Briefly: Potency index, ratio of dichlorphenamide Ki to compound Ki for Brucella suis beta-carbonic anhydrase 2.
Assay [11] is described as follows: Selectivity ratio of Ki for human alpha-carbonic anhydrase 1 to Ki for Brucella suis beta-carbonic anhydrase 2.
Assay [12] is described as follows: Selectivity ratio of Ki for human alpha-carbonic anhydrase 2 to Ki for Cryptococcus neoformans beta-carbonic anhydrase. The method, boiled down:
(§3)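 Ki ratio, human CA isoform Ki divided by pathogen β-CA Ki, used as an index of selectivity for the pathogen enzyme over the human enzyme.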

Assay [13] is described as follows: Selectivity ratio of Ki for human alpha-carbonic anhydrase 1 to Ki for Cryptococcus neoformans beta-carbonic anhydrase. In outline:
as §3

The nature of assay [14]: Selectivity ratio of Ki for human alpha-carbonic anhydrase 1 to Ki for Leishmania donovani chagasi beta-carbonic anhydrase. In outline:
as §3

Assay [15] is described as follows: Selectivity ratio of Ki for human alpha-carbonic anhydrase 2 to Ki for Leishmania donovani chagasi beta-carbonic anhydrase. The method, boiled down: as §3

Molecules are shown by their SMILES. Some results are limits rather than exact numbers.

Regarding `NS(=O)(=O)c1ccc(CC/N=C/c2ccc(-c3ccccn3)cc2)cc1`, the Ratio Ki in the assay with Brucella suis [1] turned out to be 10; in assay [3], 2.5; in assay [6] it was 16.3; in assay [8], 0.8; with Brucella suis [9], 10; in the assay on Brucella suis [10] it was 10. The Ratio Ki worked out at 54.2 in assay [11]; 20.9 in [12]; 69.9 in assay [13]; 1.1 in assay [14]; 0.3 in [15]. Also, the Ki in assay [2] was found to be 1240 nM; in [4] it was 529 nM; in assay [5] it was 19.2 nM; in assay [7], 24.8 nM.

On to `COc1cc([N+](=O)[O-])ccc1/C=N/CCc1ccc(S(N)(=O)=O)cc1`, for which the Ki in [2] was 1940 nM; in [4] it was 330 nM; in [5] it was 21.2 nM; in [7] it was 163 nM. The Ratio Ki in [3] stood at 0.7; in assay [6], 1; in [8], 0.5; with Brucella suis [9] it was 2; in [11], 1.3; in assay [12] it was 7.9. Further, the Ratio Ki in assay [13] was found to be 10.1; in [14], 0.1; in [15], 0.09.

With `NS(=O)(=O)c1ccc(CC/N=C/c2ccc(S(=O)(=O)O)o2)cc1`, the Ratio Ki in the assay with Brucella suis [1] was determined as 10; in assay [3], 4.2; in assay [6], 18.1; in [8], 0.7; in the assay with Brucella suis [9] it was 10; with Brucella suis [10], 10. The Ratio Ki in [11] worked out at 111; in assay [12], 38.5; in assay [13] it was 236; in assay [14], 2; in [15], 0.3. The Ki is 1430 nM in assay [2], 682 nM in [4], 12.1 nM in assay [5] and 25.7 nM in assay [7].

Consider `NS(=O)(=O)c1ccc(/N=C/c2ccc(-c3ccccc3)cc2)c(F)c1`, for which the Ki turned out to be 155 nM in [2], 523 nM in assay [4], 9.5 nM in [5] and 161 nM in assay [7]. The Ratio Ki came to 2.9 in [3]; 3.1 in assay [6]; 1 in assay [8]; 2 in the assay on Brucella suis [9]; 9.4 in assay [11]; 52.4 in [12]. Also, the Ratio Ki in [13] worked out at 159; in assay [14], 9.7; in [15], 3.2.

For the compound `NS(=O)(=O)c1ccc(/N=C/c2csc3ccccc23)cc1`, the Ki in assay [2] is 1420 nM; in [4], 1030 nM; in [5], 16.7 nM; in assay [7], 207 nM. The Ratio Ki in [3] was 3; in assay [6], 3.2; in [8] it was 0.6; in [11], 14.8; in assay [12], 39.8; in [13], 183. Further, the Ratio Ki in assay [14] amounted to 2.1; in assay [15], 0.5.

Turning to `NS(=O)(=O)c1ccc(/N=C/c2ccc(Br)cc2O)cc1`, the Ratio Ki is 10 with Brucella suis [1]; 6.9 in assay [3]; 29.9 in assay [6]; 1.1 in assay [8]; 10 in the assay on Brucella suis [9]; 10 with Brucella suis [10]. Moreover, the Ratio Ki in assay [11] is 183; in [12], 41.9; in assay [13] it was 256; in assay [14], less than 1.7; in [15], less than 0.3. The Ki was greater than 2500 nM in assay [2], 625 nM in [4], 16.9 nM in assay [5] and 23.7 nM in assay [7].

In the case of `COc1ccc(/C=N/CCc2ccc(S(N)(=O)=O)cc2)c(O)c1`, the Ratio Ki in the assay with Brucella suis [1] came to 10; in [3], 40.2; in assay [6], 31.8; in [8] it was 6.4; in the assay on Brucella suis [9] it was 10; in the assay with Brucella suis [10], 10. Also, the Ratio Ki in assay [11] was found to be 201; in assay [12], 40.9; in assay [13] it was 258; in assay [14] it was 23.2; in assay [15], 3.7. Besides, the Ki was found to be 190 nM in assay [2], 110 nM in [4], 17 nM in assay [5] and 21.9 nM in assay [7].

Turning to `NS(=O)(=O)c1ccc(CC/N=C/c2cccc(Br)c2O)cc1`, the Ratio Ki is 10 with Brucella suis [1]; 118 in [3]; greater than 412 in [6]; greater than 222 in assay [8]; 10 with Brucella suis [9]; 10 with Brucella suis [10]. For the same compound, the Ratio Ki in assay [11] is 220; in assay [12], greater than 637; in assay [13], 340; in [14] it was 4.2; in [15], greater than 7.9. Besides, the Ki stood at 1270 nM in assay [2], 45.1 nM in assay [4], 15.7 nM in [5] and 24.3 nM in [7].

Take `N#Cc1ccc(/C=N/CCc2ccc(S(N)(=O)=O)cc2)cc1`: the Ratio Ki in the assay with Brucella suis [1] was 100; in assay [3], 25.7; in [6], 215; in assay [8] it was 8.4; in the assay with Brucella suis [9], 100; in the assay on Brucella suis [10] it was 100. Also, the Ratio Ki in assay [11] amounted to 662; in [12] it was 34.6; in assay [13], 106; in assay [14], 1.6; in assay [15], 0.5. Also, the Ki in assay [2] came out at 1400 nM; in assay [4] it was 85.2 nM; in assay [5], 20.6 nM; in assay [7], 3.31 nM.

For the compound `CSc1ccc(/C=N/CCc2ccc(S(N)(=O)=O)cc2)cc1`, the Ratio Ki was found to be 10 with Brucella suis [1]; 37 in [3]; 24.7 in assay [6]; 8.9 in assay [8]; 10 with Brucella suis [9]; 10 in the assay with Brucella suis [10]. Also, the Ratio Ki is 102 in assay [11]; 32.5 in assay [12]; 135 in assay [13]; 13.6 in assay [14]; 3.3 in assay [15]. The Ki in assay [2] stood at 216 nM; in [4], 79.4 nM; in assay [5], 21.8 nM; in [7], 28.7 nM.

For the compound `NS(=O)(=O)c1ccc(CC/N=C/c2ccc(-c3ccccc3)cc2)cc1`, the Ratio Ki amounted to 10 with Brucella suis [1]; 117 in assay [3]; 46.5 in assay [6]; 11.7 in [8]; 10 in the assay on Brucella suis [9]; 10 with Brucella suis [10]. For the same compound, the Ratio Ki was 465 in assay [11]; 487 in assay [12]; 4860 in assay [13]; 12.9 in [14]; 1.3 in assay [15]. Besides, the Ki was determined as 542 nM in assay [2], 59.7 nM in [4], 1.44 nM in assay [5] and 15.1 nM in [7].

Consider `NS(=O)(=O)c1ccc(/N=C/c2ccc(-c3ccccn3)cc2)cc1`, for which the Ki in assay [2] is 1250 nM; in assay [4], 940 nM; in assay [5], 21.7 nM; in [7], 255 nM. Moreover, the Ratio Ki in [3] stood at 4.6; in assay [6] it was 2.7; in [8] it was 0.7; in assay [11], 17.1; in [12], 31.4; in [13] it was 202. Besides, the Ratio Ki in assay [14] turned out to be 3.5; in assay [15], 0.5.

On to `NS(=O)(=O)c1ccc(CC/N=C/c2ccc(Br)cc2O)cc1`, for which the Ratio Ki with Brucella suis [1] turned out to be 10; in assay [3] it was 5.6; in [6], 20.8; in assay [8] it was 0.9; with Brucella suis [9], 10; in the assay with Brucella suis [10] it was 10. Also, the Ratio Ki was found to be 132 in assay [11]; 29.9 in assay [12]; 190 in [13]; 2.1 in assay [14]; 0.3 in assay [15]. The Ki in assay [2] was determined as 1980 nM; in assay [4] it was 761 nM; in [5], 22.3 nM; in [7], 32 nM.

In the case of `NS(=O)(=O)c1ccc(/N=C/c2ccco2)c(F)c1`, the Ki in [2] was 168 nM; in assay [4] it was 308 nM; in [5] it was 11.6 nM; in [7], 162 nM. The Ratio Ki was 0.8 in assay [3]; 0.4 in assay [6]; 0.2 in assay [8]; 2 in the assay on Brucella suis [9]; 1.5 in [11]; 5.5 in assay [12]. The Ratio Ki was 21.3 in assay [13], 1.5 in assay [14] and 0.4 in assay [15].
